Reference: ChEMBL document CHEMBL4715832, “Isoquinoline-based biaryls as a robust scaffold for microtubule inhibitors” (Eur J Med Chem, 2020)
Calls of active or inactive are those of the source. The rule behind the calls is not given here.

Assays:
[1] = test system: HeLa; assay: Antiproliferative activity against human HeLa cells assessed as reduction in cell growth after 48 hrs by resazurin dye based fluorescence assay; assay type: functional
How it was run: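 HeLa cells grown in DMEM with 10% FCS and penicillin/streptomycin, 37 °C, 5% CO2. Seeded 5,000 cells/well, treated 24 h later with DMSO 1% final, then incubated 48 h. Resazurin reduction to resorufin measured over 3 h at 37 °C by fluorescence (ex 544/em 590 nm). Normalised to cosolvent control (100%) and cell-free wells (0%). Means of at least three independent experiments.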

[2] = test system: HL-60; assay: Antiproliferative activity against human HL-60 cells assessed as reduction in cell growth after 24 hrs by MTT assay; assay type: functional, cell-based; details: HL-60, 24 h
How it was run: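 HL-60 cells grown in RPMI 1640 with 10% FCS, no antibiotics, 37 °C, 5% CO2. Seeded 9,000 cells/well, treated 24 h later with DMSO cosolvent at 1% final. After 24 h, MTT 0.5 mg/mL for 2 h, absorbance read. Normalised to cosolvent control (100%) and Triton X-100-treated cells (0%). Means of at least three independent experiments.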

[3] = Solubility of compound; assay type: physicochemical
[4] = test system: HeLa; assay: Induction of microtubule network depolymerization in human HeLa cells after 24 hrs by immunofluorescence staining based confocal microscopic analysis; assay type: cell-based
How it was run: (§1)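 HeLa cells seeded on glass coverslips (50,000 cells/well), allowed to adhere 18 h, then treated 24 h. Fixed with 0.5% glutaraldehyde, quenched with 0.1% NaBH4, blocked with PBS + 10% FCS. Stained with rabbit anti-alpha-tubulin (1:400, 1 h), then Alexa Fluor 488 anti-rabbit secondary, with DAPI nuclear counterstain. Imaged by confocal microscopy, including z-stack projections.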

[5] = test system: HeLa; assay: Induction of microtubule network depolymerization in human HeLa cells at 15 uM after 24 hrs by immunofluorescence staining based confocal microscopic analysis; assay type: cell-based; how it was run: as §1

In the case of `COc1cc(-c2nccc3c(OC)c(OC)c(OC)cc23)ccc1O`, the EC50 [1] is reported as 50 µM.
In the case of `COC(=O)Nc1nc2cc(C(=O)c3cccs3)ccc2[nH]1` [NOCODAZOLE], the EC50 [1] is reported as 0.04 µM.
With `COc1cc(-c2nccc3c(OC)c(OC)c(OC)cc23)ccc1OP(=O)(O)O` the EC50 [1] was > 100 µM and the EC50 [2] was > 100 µM.
In the case of `COc1cc(-c2nccc3cc4c(cc23)OCO4)cc(OC)c1OC`, the EC50 [1] is reported as > 20 µM, the solubility [3] is reported as “Insoluble” and the Activity [4] is reported as “inactive”. The Activity [5] was “inactive”.
With `COc1ccc([C@H](O)c2nccc3c(OC)c(OC)c(OC)cc23)cc1` the EC50 [1] was > 100 µM.
In the case of `COc1ccc2ccnc(-c3cc(OC)c(OC)c(OC)c3)c2c1`, the Activity [1] is reported as “Dose-dependent effect”, the EC50 [1] is reported as 0.18 µM and the Activity [4] is reported as “Dose-dependent effect”.
In the case of `COc1ccc(-c2nccc3c(OC)c(OC)c(OC)cc23)c(C(=O)O)c1`, the EC50 [1] is reported as > 100 µM.
